# Experimental data taken from ChEMBL document CHEMBL2021854, “2-Aminopyrimidine based 4-aminoquinoline anti-plasmodial agents. Synthesis, biological activity, structure-activity relationship and mode of action studies” (Eur J Med Chem, 2012).
# Columns and labels:
# [1] = test system: Plasmodium falciparum; experiment: Resistant factor, ratio of IC50 for chloroquine-resistant Plasmodium falciparum K1 to IC50 for chloroquine-sensitive Plasmodium falciparum 3D7; type: functional
# Summary of the method: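 Resistance factor computed as IC50 against K1 divided by IC50 against 3D7, both from the [3H]hypoxanthine incorporation assay.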
# [2] = Cytotoxicity against african green monkey Vero cells assessed as minimum compound concentration required to causes microscopically detectable alteration of normal cell morphology; type: cell-based; details: chlorocebus sabaeus
# Summary of the method: (§1)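 Confluent, non-proliferating cell cultures were exposed to the compounds. The endpoint was the minimum concentration producing a microscopically detectable alteration of normal cell morphology.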
# [3] = test system: Human immunodeficiency virus 1; experiment: Antiviral activity against HIV1 infected in human CEM cells assessed as inhibition of virus-induced cytopathic effect after 4 days; type: functional, organism-based; details: Human immunodeficiency virus 1, CCRF-CEM, 96 h
# Summary of the method: (§2)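 CEM T-lymphocytes (~3 × 10^5 cells/ml) were infected with HIV-1 IIIB or HIV-2 ROD at ~100 CCID50, then immediately plated with a range of compound concentrations. Giant cell formation was scored microscopically after 4 days at 37 °C. Cytostatic activity was tested in parallel in uninfected CEM cells.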
# [4] = Cytotoxicity against human HEL cells assessed as minimum compound concentration required to causes microscopically detectable alteration of normal cell morphology; type: cell-based; summary of the method: as §1
# [5] = test system: Punta Toro virus; experiment: Antiviral activity against Punta Toro virus infected in african green monkey Vero cells assessed as inhibition of virus-induced cytopathogenicity after 4 days; type: functional, organism-based; details: 96 h
# Summary of the method: (§3)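 Confluent HEL, Vero or HeLa monolayers were inoculated with 100 CCID50 of virus in the presence of varying concentrations of compound. Cytopathicity was scored when it reached completion in untreated, virus-infected control cultures.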
# [6] = test system: Human alphaherpesvirus 3; experiment: Antiviral activity against […] expressing thymidine kinase infected in HEL cells assessed as reduction of virus plaque formation after 4 days; type: functional, cell-based; details: Human alphaherpesvirus 3, strain Oka vaccine, 96 h
# [7] = test system: Influenza B virus; experiment: Antiviral activity against Influenza B virus infected in MDCK cells assessed as inhibition of virus-induced cytopathogenicity after 4 days by colorimetric formazan-based MTS assay; type: functional, organism-based; details: 96 h
# [8] = test system: Respiratory syncytial virus; experiment: Antiviral activity against Respiratory syncytial virus infected in human HeLa cells assessed as inhibition of virus-induced cytopathogenicity after 4 days; type: functional, organism-based; details: 96 h; summary of the method: as §3
# [9] = test system: MDCK; experiment: Cytotoxicity against MDCK cells assessed as cell viability by colorimetric formazan-based MTS assay; design: species or system Canis lupus familiaris; details: dog, mdck
# Summary of the method: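 Cytotoxicity on MDCK cells; 50% cytotoxic concentration from cell viability measured by colorimetric formazan-based MTS assay.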
# [10] = Inhibition of beta-hematin formation assessed as Ferriprotoporphyrin IX biomineralisation at 1 mg/ml after 24 hrs; type: functional
# Summary of the method: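 Hemin chloride (0.5 mg/ml in DMSO) mixed with 0.5 M sodium acetate buffer pH 4.4 and drug or solvent control, incubated 37 °C for 24 h. Pellet washed with DMSO to remove unreacted hemin, dissolved in 0.1 N NaOH, absorbance read at 405 nm; percent inhibition relative to control. Highest concentration tested 1 mg/ml.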
# [11] = Cytotoxicity against MDCK cells assessed as minimum compound concentration required to causes microscopically detectable alteration of normal cell morphology; type: cell-based, Canis lupus familiaris; details: dog; summary of the method: as §1
# [12] = test system: Human alphaherpesvirus 2; experiment: Antiviral activity against HSV2 G infected in HEL cells assessed as inhibition of virus-induced cytopathogenicity after 4 days; type: functional, organism-based; details: Human alphaherpesvirus 2, strain G, 96 h; summary of the method: as §3
# [13] = test system: Feline infectious peritonitis virus; experiment: Antiviral activity against FIPV infected in cat CRFK cells assessed as inhibition of virus-induced cytopathic effect after 4 days by colorimetric formazan-based MTS assay; type: functional, cell-based; details: Alphacoronavirus 1, CRFK, 96 h
# [14] = test system: Human alphaherpesvirus 1; experiment: Antiviral activity against HSV1 KOS infected in HEL cells assessed as inhibition of virus-induced cytopathogenicity after 4 days; type: functional, organism-based; details: Human alphaherpesvirus 1, KOS, 96 h
# Summary of the method: (§4)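 Confluent HEL or HeLa monolayers infected with 100 CCID50 of virus in the presence of varying compound concentrations.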
# [15] = test system: Influenza B virus; experiment: Antiviral activity against Influenza B virus infected in MDCK cells assessed as reduction visual scoring of virus-induced cytopathogenicity after 4 days; type: functional, organism-based; details: 96 h
# Summary of the method: (§5)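 MDCK monolayers infected with 100 CCID50 of influenza A (H1N1 or H3N2) or influenza B, with varying compound concentrations. Cytopathicity read when untreated infected controls reached complete CPE.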
# [16] = test system: Human alphaherpesvirus 1; experiment: Antiviral activity against thymidine kinase-deficient acyclovir-resistant HSV1 KOS infected in HEL cells assessed as inhibition of virus-induced cytopathogenicity after 4 days; type: functional, organism-based; details: Human alphaherpesvirus 1, KOS, 96 h; summary of the method: as §4
# [17] = test system: Mammalian orthoreovirus 1; experiment: Antiviral activity against Reovirus-1 infected in african green monkey Vero cells assessed as inhibition of virus-induced cytopathogenicity after 4 days; type: functional, organism-based; details: Mammalian orthoreovirus 1, Vero, 96 h; summary of the method: as §3
# [18] = test system: Influenza A virus; experiment: Antiviral activity against Influenza A virus H3N2 infected in MDCK cells assessed as reduction visual scoring of virus-induced cytopathogenicity after 4 days; type: functional, organism-based; details: 96 h; summary of the method: as §5
# [19] = test system: Influenza A virus; experiment: Antiviral activity against Influenza A virus H1N1 infected in MDCK cells assessed as inhibition of virus-induced cytopathogenicity after 4 days by colorimetric formazan-based MTS assay; type: functional, organism-based; details: 96 h
# [20] = test system: Human betaherpesvirus 5; experiment: Antiviral activity against Cytomegalovirus AD-169 infected in HEL cells assessed as inhibition of virus plaque formation after 4 days; type: functional, organism-based; details: Human betaherpesvirus 5, AD169, HEL, 96 h
# [21] = test system: Human alphaherpesvirus 3; experiment: Antiviral activity against thymidine kinase-deficient […] infected in HEL cells assessed as reduction of virus plaque formation after 4 days; type: functional, organism-based; details: Human alphaherpesvirus 3, 07-1, HEL, 96 h
# [22] = test system: HeLa; experiment: Cytotoxicity against human HeLa cells assessed as cell viability by colorimetric formazan-based MTS assay
# [23] = test system: Human immunodeficiency virus 2; experiment: Antiviral activity against HIV2 infected in human CEM cells assessed as inhibition of virus-induced cytopathic effect after 4 days; type: functional, organism-based; details: Human immunodeficiency virus 2, CCRF-CEM, 96 h; summary of the method: as §2
# [24] = test system: Plasmodium falciparum; experiment: Antiplasmodial activity chloroquine-sensitive Plasmodium falciparum 3D7 infected in human A+ erythrocytes assessed as inhibition of [3H]-hypoxanthine incorporation after 24 hrs by scintillation counting; type: functional, organism-based
# [25] = test system: Plasmodium falciparum; experiment: Antiplasmodial activity chloroquine-resistant Plasmodium falciparum K1 infected in human A+ erythrocytes assessed as inhibition of [3H]-hypoxanthine incorporation after 24 hrs by scintillation counting; type: functional, organism-based
# [26] = test system: Human respirovirus 3; experiment: Antiviral activity against Parainfluenza-3 virus infected in african green monkey Vero cells assessed as inhibition of virus-induced cytopathogenicity after 4 days; type: functional, organism-based; details: Human respirovirus 3, Vero, 96 h; summary of the method: as §3
# [27] = test system: Sindbis virus; experiment: Antiviral activity against Sindbis virus infected in african green monkey Vero cells assessed as inhibition of virus-induced cytopathogenicity after 4 days; type: functional, organism-based; details: 96 h; summary of the method: as §3
# [28] = Cytotoxicity against human HeLa cells assessed as minimum compound concentration required to causes microscopically detectable alteration of normal cell morphology; type: cell-based; summary of the method: as §1
# [29] = Cytotoxicity against cat CRFK cells assessed as cell viability by colorimetric formazan-based MTS assay; design: species or system Felis catus; details: crfk
# [30] = test system: Human betaherpesvirus 5; experiment: Antiviral activity against Human cytomegalovirus Davis infected in HEL cells assessed as inhibition of virus plaque formation after 4 days; type: functional, organism-based; details: Human betaherpesvirus 5, Davis, 96 h
# [31] = test system: Coxsackievirus B4; experiment: Antiviral activity against Coxsackie virus B4 infected in human HeLa cells assessed as inhibition of virus-induced cytopathogenicity after 4 days; type: functional, organism-based; details: Enterovirus B, 96 h; summary of the method: as §3
# [32] = test system: Vesicular stomatitis virus; experiment: Antiviral activity against Vesicular stomatitis virus infected in HeLa cells assessed as inhibition of virus-induced cytopathogenicity after 4 days; type: functional, organism-based; details: 96 h; summary of the method: as §4
# [33] = Selectivity index, ratio of CC50 for MDCK cells to IC50 for chloroquine-resistant Plasmodium falciparum K1; type: functional
# Summary of the method: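 Selectivity index computed as MTS-based CC50 on MDCK cells divided by IC50 against P. falciparum K1.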
# [34] = test system: Coxsackievirus B4; experiment: Antiviral activity against Coxsackie virus B4 infected in african green monkey Vero cells assessed as inhibition of virus-induced cytopathogenicity after 4 days; type: functional, organism-based; details: Enterovirus B, 96 h; summary of the method: as §3
# [35] = test system: Influenza A virus; experiment: Antiviral activity against Influenza A virus H1N1 infected in MDCK cells assessed as reduction visual scoring of virus-induced cytopathogenicity after 4 days; type: functional, organism-based; details: 96 h; summary of the method: as §5
# [36] = test system: Vesicular stomatitis virus; experiment: Antiviral activity against Vesicular stomatitis virus infected in HEL cells assessed as inhibition of virus-induced cytopathogenicity after 4 days; type: functional, organism-based; details: 96 h; summary of the method: as §4
# [37] = test system: Felid alphaherpesvirus 1; experiment: Antiviral activity against Feline herpesvirus infected in cat CRFK cells assessed as inhibition of virus-induced cytopathic effect after 4 days by colorimetric formazan-based MTS assay; type: functional, organism-based; details: Felid alphaherpesvirus 1, CRFK, 96 h
# [38] = test system: Influenza A virus; experiment: Antiviral activity against Influenza A virus H3N2 infected in MDCK cells assessed as inhibition of virus-induced cytopathogenicity after 4 days by colorimetric formazan-based MTS assay; type: functional, organism-based; details: 96 h
smiles,measurement,setting,value
CCOC(=O)c1c(C)nc(NCCCNc2ccnc3cc(Cl)ccc23)nc1C,Ratio IC50,[1],2.548
same,MCC,[2],> 100 µM
same,EC50,[3],> 2 µM
same,MCC,[4],≥ 100 µM
same,EC50,[5],> 100 µM
same,EC50,[6],9.62 µM
same,EC50,[7],> 4 µM
same,EC50,[8],> 100 µM
same,CC50,[9],58.2 µM
same,inhibition,[10],66%
same,MCC,[11],20 µM
same,EC50,[12],> 100 µM
same,EC50,[13],> 100 µM
same,EC50,[14],> 100 µM
same,EC50,[15],> 4 µM
same,EC50,[16],> 100 µM
same,EC50,[17],> 100 µM
same,EC50,[18],> 4 µM
same,EC50,[19],> 4 µM
same,EC50,[20],8.94 µM
same,EC50,[21],> 20 µM
same,CC50,[22],17.5 µM
same,EC50,[23],> 2 µM
same,IC50,[24],0.0631 µM
same,IC50,[25],0.161 µM
same,EC50,[26],> 100 µM
same,EC50,[27],> 100 µM
same,MCC,[28],> 100 µM
same,CC50,[29],> 100 µM
same,EC50,[30],8.18 µM
same,EC50,[31],> 100 µM
same,EC50,[32],> 100 µM
same,Ratio CC50/IC50,[33],361.89
same,EC50,[34],> 100 µM
same,EC50,[35],> 4 µM
same,EC50,[36],> 100 µM
same,EC50,[37],> 100 µM
same,EC50,[38],> 4 µM
